These compounds were tested on MDA-MB-468 (assay: Cytotoxicity against human MDA-MB-468 cells after 72 hrs by MTT assay). Conditions: MDA-MB-468, 72 h.
Type: functional, cell-based
In short: (§1)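 Lines kept in RPMI-1640 with 10% FBS. Cells were seeded at 2×10³ per well and allowed to attach for 24 h at 37 °C. Medium was then replaced with medium holding serial dilutions from 100 mM DMSO stocks, with 0.1% DMSO as negative control, for 72 h at 37 °C. […] IC50 was fitted from the concentration series as the mean ± SD of three independent experiments run in duplicate.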

Row | Structure (SMILES) | IC50 [µM]
1 | COc1ccc(C(=O)c2[nH]c3cc(OC)ccc3c2NC(=O)c2cc(OC)c(OC)c(OC)c2)cc1 | 26.4
2 | COc1cc(C(=O)Nc2c(C(=O)c3ccc(F)c(F)c3)[nH]c3cc(Cl)ccc23)cc(OC)c1OC | > 100
3 | COc1ccc2c(NC(=O)c3cc(OC)c(OC)c(OC)c3)c(C(=O)c3ccc(C)cc3)[nH]c2c1 | > 100
4 | COc1ccc(C(=O)c2[nH]c3cc(Cl)ccc3c2NC(=O)c2cc(OC)c(OC)c(OC)c2)cc1 | 8.61
5 | COc1cc(C(=O)Nc2c(C(=O)c3ccc(F)cc3)[nH]c3ccccc23)cc(OC)c1OC | > 100
6 | COc1cc(C(=O)Nc2c(C(=O)c3ccc(F)cc3)[nH]c3cc(Cl)ccc23)cc(OC)c1OC | > 100
7 | COc1cc(C(=O)Nc2c(C(=O)c3cccs3)[nH]c3cc(Cl)ccc23)cc(OC)c1OC | 15.3

The compounds below were run on T47D (assay: Cytotoxicity against human T47D cells after 72 hrs by MTT assay). Conditions: not given.
Type: functional, cell-based
In short: as §1

Row | Structure (SMILES) | IC50 [µM]
8 | COc1ccc(C(=O)c2[nH]c3cc(OC)ccc3c2NC(=O)c2cc(OC)c(OC)c(OC)c2)cc1 | 6.3
9 | COc1cc(C(=O)Nc2c(C(=O)c3ccc(F)c(F)c3)[nH]c3cc(Cl)ccc23)cc(OC)c1OC | > 100
10 | COc1ccc2c(NC(=O)c3cc(OC)c(OC)c(OC)c3)c(C(=O)c3ccc(C)cc3)[nH]c2c1 | > 100
11 | COc1ccc(C(=O)c2[nH]c3cc(Cl)ccc3c2NC(=O)c2cc(OC)c(OC)c(OC)c2)cc1 | 11.1
12 | COc1cc(C(=O)Nc2c(C(=O)c3ccc(F)cc3)[nH]c3ccccc23)cc(OC)c1OC | 60.9
13 | COc1cc(C(=O)Nc2c(C(=O)c3ccc(F)cc3)[nH]c3cc(Cl)ccc23)cc(OC)c1OC | 76.2
14 | COc1cc(C(=O)Nc2c(C(=O)c3cccs3)[nH]c3cc(Cl)ccc23)cc(OC)c1OC | 31.4

These compounds were tested on BT-549 (assay: Cytotoxicity against human BT549 cells after 72 hrs by MTT assay). Conditions: BT-549, 72 h.
Type: functional, cell-based
In short: as §1

Row | Structure (SMILES) | IC50 [µM]
15 | COc1ccc(C(=O)c2[nH]c3cc(OC)ccc3c2NC(=O)c2cc(OC)c(OC)c(OC)c2)cc1 | 18.2
16 | COc1cc(C(=O)Nc2c(C(=O)c3ccc(F)c(F)c3)[nH]c3cc(Cl)ccc23)cc(OC)c1OC | 51.2
17 | COc1ccc2c(NC(=O)c3cc(OC)c(OC)c(OC)c3)c(C(=O)c3ccc(C)cc3)[nH]c2c1 | > 100
18 | COc1ccc(C(=O)c2[nH]c3cc(Cl)ccc3c2NC(=O)c2cc(OC)c(OC)c(OC)c2)cc1 | 11.1
19 | COc1cc(C(=O)Nc2c(C(=O)c3ccc(F)cc3)[nH]c3ccccc23)cc(OC)c1OC | 42.6
20 | COc1cc(C(=O)Nc2c(C(=O)c3ccc(F)cc3)[nH]c3cc(Cl)ccc23)cc(OC)c1OC | 35.5
21 | COc1cc(C(=O)Nc2c(C(=O)c3cccs3)[nH]c3cc(Cl)ccc23)cc(OC)c1OC | 37.5

What follows are compounds tested against Tubulin (Sus scrofa) (UniProt P02554+P02550) (assay: Inhibition of pig brain tubulin polymerization at 10 uM by spectrophotometric analysis relative to control). Conditions: not given.
Tubulin (Sus scrofa), sequence (P02550 whole entry, looked up): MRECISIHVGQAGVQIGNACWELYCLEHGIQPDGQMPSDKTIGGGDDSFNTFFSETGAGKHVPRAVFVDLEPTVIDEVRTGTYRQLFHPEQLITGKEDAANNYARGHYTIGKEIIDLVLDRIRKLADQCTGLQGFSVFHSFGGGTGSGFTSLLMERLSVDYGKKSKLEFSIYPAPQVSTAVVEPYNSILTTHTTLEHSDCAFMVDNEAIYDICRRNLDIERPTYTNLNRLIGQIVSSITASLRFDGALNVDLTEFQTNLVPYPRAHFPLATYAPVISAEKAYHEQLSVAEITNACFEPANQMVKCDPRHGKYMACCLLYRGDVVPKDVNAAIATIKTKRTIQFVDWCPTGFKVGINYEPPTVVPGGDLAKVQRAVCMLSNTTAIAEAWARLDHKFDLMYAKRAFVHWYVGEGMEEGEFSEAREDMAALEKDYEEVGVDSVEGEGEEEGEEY
Tubulin (Sus scrofa), sequence (P02554 whole entry, looked up): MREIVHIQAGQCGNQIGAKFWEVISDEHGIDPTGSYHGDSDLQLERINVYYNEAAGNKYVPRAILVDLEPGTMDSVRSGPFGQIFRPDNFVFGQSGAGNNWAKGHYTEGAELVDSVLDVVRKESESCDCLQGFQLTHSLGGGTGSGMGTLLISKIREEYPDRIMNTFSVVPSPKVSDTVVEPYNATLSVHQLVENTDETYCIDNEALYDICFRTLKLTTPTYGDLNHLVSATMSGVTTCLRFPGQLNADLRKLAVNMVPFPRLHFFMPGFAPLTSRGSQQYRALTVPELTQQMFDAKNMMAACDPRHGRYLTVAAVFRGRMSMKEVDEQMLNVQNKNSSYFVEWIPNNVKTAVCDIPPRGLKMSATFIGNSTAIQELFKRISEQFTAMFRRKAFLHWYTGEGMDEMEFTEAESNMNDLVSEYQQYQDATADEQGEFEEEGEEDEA
In short: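 Tubulin polymerization inhibition was measured with compounds at a final concentration of 10 µM.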

Row | Structure (SMILES) | inhibition [%]
22 | COc1ccc(C(=O)c2[nH]c3cc(OC)ccc3c2NC(=O)c2cc(OC)c(OC)c(OC)c2)cc1 | 25
23 | COc1ccc(C(=O)c2[nH]c3cc(Cl)ccc3c2NC(=O)c2cc(OC)c(OC)c(OC)c2)cc1 | 47

The compounds below were run on MCF7 (assay: Cytotoxicity against human MCF7 cells after 72 hrs by MTT assay). Conditions: MCF7, 72 h.
Type: functional, cell-based
In short: as §1

Row | Structure (SMILES) | IC50 [µM]
24 | COc1ccc(C(=O)c2[nH]c3cc(OC)ccc3c2NC(=O)c2cc(OC)c(OC)c(OC)c2)cc1 | 79.3
25 | COc1cc(C(=O)Nc2c(C(=O)c3ccc(F)c(F)c3)[nH]c3cc(Cl)ccc23)cc(OC)c1OC | 10.1
26 | COc1ccc2c(NC(=O)c3cc(OC)c(OC)c(OC)c3)c(C(=O)c3ccc(C)cc3)[nH]c2c1 | > 100
27 | COc1ccc(C(=O)c2[nH]c3cc(Cl)ccc3c2NC(=O)c2cc(OC)c(OC)c(OC)c2)cc1 | 17.6
28 | COc1cc(C(=O)Nc2c(C(=O)c3ccc(F)cc3)[nH]c3ccccc23)cc(OC)c1OC | 77.9
29 | COc1cc(C(=O)Nc2c(C(=O)c3ccc(F)cc3)[nH]c3cc(Cl)ccc23)cc(OC)c1OC | 61.1
30 | COc1cc(C(=O)Nc2c(C(=O)c3cccs3)[nH]c3cc(Cl)ccc23)cc(OC)c1OC | 47.5

Each compound was assayed on MDA-MB-231 (assay: Cytotoxicity against human MDA-MB-231 cells after 72 hrs by MTT assay). Conditions: MDA-MB-231, 72 h.
Type: functional, cell-based
In short: as §1

Row | Structure (SMILES) | IC50 [µM]
31 | COc1ccc(C(=O)c2[nH]c3cc(OC)ccc3c2NC(=O)c2cc(OC)c(OC)c(OC)c2)cc1 | 48.8
32 | COc1cc(C(=O)Nc2c(C(=O)c3ccc(F)c(F)c3)[nH]c3cc(Cl)ccc23)cc(OC)c1OC | > 100
33 | COc1ccc2c(NC(=O)c3cc(OC)c(OC)c(OC)c3)c(C(=O)c3ccc(C)cc3)[nH]c2c1 | > 100
34 | COc1ccc(C(=O)c2[nH]c3cc(Cl)ccc3c2NC(=O)c2cc(OC)c(OC)c(OC)c2)cc1 | 9.17
35 | COc1cc(C(=O)Nc2c(C(=O)c3ccc(F)cc3)[nH]c3ccccc23)cc(OC)c1OC | 50.8
36 | COc1cc(C(=O)Nc2c(C(=O)c3ccc(F)cc3)[nH]c3cc(Cl)ccc23)cc(OC)c1OC | 46.6
37 | COc1cc(C(=O)Nc2c(C(=O)c3cccs3)[nH]c3cc(Cl)ccc23)cc(OC)c1OC | > 100

These compounds were tested on Hs-578T (assay: Cytotoxicity against human Hs578T cells after 72 hrs by MTT assay). Conditions: not given.
Type: functional, cell-based
In short: as §1

Row | Structure (SMILES) | IC50 [µM]
38 | COc1ccc(C(=O)c2[nH]c3cc(OC)ccc3c2NC(=O)c2cc(OC)c(OC)c(OC)c2)cc1 | 10.4
39 | COc1cc(C(=O)Nc2c(C(=O)c3ccc(F)c(F)c3)[nH]c3cc(Cl)ccc23)cc(OC)c1OC | 64.6
40 | COc1ccc2c(NC(=O)c3cc(OC)c(OC)c(OC)c3)c(C(=O)c3ccc(C)cc3)[nH]c2c1 | > 100
41 | COc1ccc(C(=O)c2[nH]c3cc(Cl)ccc3c2NC(=O)c2cc(OC)c(OC)c(OC)c2)cc1 | 15.9
42 | COc1cc(C(=O)Nc2c(C(=O)c3ccc(F)cc3)[nH]c3ccccc23)cc(OC)c1OC | > 100
43 | COc1cc(C(=O)Nc2c(C(=O)c3ccc(F)cc3)[nH]c3cc(Cl)ccc23)cc(OC)c1OC | > 100
44 | COc1cc(C(=O)Nc2c(C(=O)c3cccs3)[nH]c3cc(Cl)ccc23)cc(OC)c1OC | 49.2

— ChEMBL document CHEMBL4382246, “Synthesis, biological evaluation, and molecular docking investigation of 3-amidoindoles as potent tubulin polymerization inhibitors” (Eur J Med Chem, 2019)
